Bioassay records from PubChem.
FID counter = displaces DNA intercalator in HCV helicase counter-screen; DNA fluorescent intercalator displacement, fluorescence; inhibition, % at 7.9 µM; 0.17% of 290,000 active; AID 1845; in the data active = inhibition above about 37%;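 also: 0% = vehicle and 100% = reference compound; higher means more ethidium bromide displaced from hairpin DNA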
PP5 inh = blocks human protein phosphatase 5 activity. purified PP5c, OMFP substrate fluorescence. inhibition, % at 6.7 µM. 0.18% of 320,000 active. AID 1987;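 active = inhibition above the campaign's mean inhibition across all tested compounds plus 3 SD, cut at about 9.5% in these data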;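 also: 0% = DMSO only and 100% = 100 µM cantharidin control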
Target sequence (P53041 whole entry, looked up): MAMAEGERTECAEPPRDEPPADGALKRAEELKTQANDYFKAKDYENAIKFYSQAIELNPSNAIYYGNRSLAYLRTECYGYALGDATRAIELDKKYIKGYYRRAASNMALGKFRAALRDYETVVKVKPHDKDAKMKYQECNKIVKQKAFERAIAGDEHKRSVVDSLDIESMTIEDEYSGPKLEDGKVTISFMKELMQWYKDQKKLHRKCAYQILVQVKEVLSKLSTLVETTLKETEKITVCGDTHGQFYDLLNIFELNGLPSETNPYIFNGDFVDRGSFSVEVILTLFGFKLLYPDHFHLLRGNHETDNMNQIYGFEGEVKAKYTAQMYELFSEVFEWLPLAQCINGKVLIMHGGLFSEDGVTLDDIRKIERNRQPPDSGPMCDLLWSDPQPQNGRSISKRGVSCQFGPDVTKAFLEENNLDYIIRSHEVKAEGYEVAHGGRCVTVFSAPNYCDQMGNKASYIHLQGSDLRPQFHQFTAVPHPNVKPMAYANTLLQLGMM
NS3 helicase inh = HCV NS3 helicase inhibition; inhibition, % at 10.9 µM; 0.56% of 290,000 active; NS3 helicase DNA unwinding, Cy5 molecular beacon fluorescence;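 active = inhibition above the mean of all tested compounds plus 3 SD, set per campaign, cut at about 35% in these data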;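 also: 0% = DMSO wells and 100% = thioflavine S control wells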
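Assay system – hepatitis C virus NS3 helicase domain fragment enzyme · Buffer or medium – MOPS pH 6.5, MgCl2, DTT, Tween20, BSA · Reagent – Cy5/quencher beacon DNA duplex and ATP to start · Compound – single 10.9 µM dose · Timing – 1 h at 25 °C · Technique – Cy5 beacon fluorescence read at start and 1 h · Measure – % inhibition of unwinding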
HIF activator = HIF pathway transcriptional activation; U2OS HRE-luciferase reporter, luminescence; normalized: DMSO 0%, desferrioxamine 100%; activation, % at 7.5 µM (by protocol); 0.32% of 300,000 active;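 active = mean activation of at least 10% of the iron chelator positive control signal, with at least half of replicates also reaching 10%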
PP1 counter = PP1-alpha (human) inhibition in PP5 counter-screen. P62136. purified PP1alpha, OMFP fluorescence. inhibition, % at 6.7 µM. 0.9% of 320,000 active. AID 2235;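 active = inhibition above the mean inhibition of all tested compounds plus 3 SD, computed separately for each screening campaign, cut at about 15% in these data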
Numbers without * were called inactive. Hits are enriched below; roughly 1.9% of the tested compounds scored in any of these assays.

How did O=C(COC(=O)c1ccc(Cl)nc1)NCCNC(=O)COC(=O)c1ccc(Cl)nc1 do in these assays?
PP5 inh: 0; HIF activator: 0; PP1 counter: -7

How did CN(CC(=O)Nc1ccc(N2CCOCC2)cc1)C(=O)CSc1ccc(F)cc1 do in these assays?
PP5 inh: 3; HIF activator: 0; PP1 counter: -3

Results for CCOc1ccc(CCNc2nc3ccc(C)cc3n3cnnc23)cc1OCC ?
FID counter: -33; PP5 inh: -2; NS3 helicase inh: -4; HIF activator: 0; PP1 counter: 1

How did CC1CCCN(S(=O)(=O)c2ccc(C(=O)Nc3nnc(-c4ccco4)o3)cc2)C1 (stereo not given) do in these assays?
FID counter: -55; PP5 inh: 4; NS3 helicase inh: 31; HIF activator: 0; PP1 counter: 17*

What do the screens show for `O=C(NCC1CCCO1)c1sc2cc(Cl)ccc2c1Cl` (stereo not given)?
FID counter: -5; PP5 inh: 1; NS3 helicase inh: -11; HIF activator: 9.9*; PP1 counter: 0

What do the screens show for `CCOc1ccc(/C=C/C2=Cc3c(sc(NC(=O)CSc4n[nH]c(N)n4)c3C#N)C(C)(C)C2)cc1`?
FID counter: -23; PP5 inh: 2; NS3 helicase inh: 17; HIF activator: 0; PP1 counter: 22*

Results for C=C(C)CNC(=O)c1ccc2nc(Cc3ccc(OC)cc3)oc2c1 ?
FID counter: -28; PP5 inh: 3; NS3 helicase inh: -1; HIF activator: 11*; PP1 counter: 1

Results for COc1ccc(CCNC(=O)CC2SC(=NCCc3ccccc3)NC2=O)cc1OC (stereo not given) ?
FID counter: -20; PP5 inh: -4; NS3 helicase inh: 6; HIF activator: 0; PP1 counter: -6

How did Cc1ccc(C)c(NC(=S)N2CCN(CCO)CC2)c1 do in these assays?
FID counter: -2; PP5 inh: 1; NS3 helicase inh: 3; HIF activator: 0; PP1 counter: -4

What do the screens show for `Cc1ccc(C(=O)N/N=C/c2ccc(-c3cccc(Cl)c3)o2)cn1`?
FID counter: -20; PP5 inh: 0; NS3 helicase inh: 7; HIF activator: 1; PP1 counter: -1

How did CCc1ccc(Nc2nc(N)nc(CSc3nnnn3-c3ccccc3)n2)cc1 do in these assays?
FID counter: -10; PP5 inh: 1; NS3 helicase inh: -83; HIF activator: 0; PP1 counter: 16*

What do the screens show for `O=C(O)C(Cc1ccccc1)N1C(=O)c2cccc3cccc(c23)C1=O` (stereo not given)?
FID counter: -31; PP5 inh: 0; NS3 helicase inh: 7; HIF activator: 0; PP1 counter: 3

What do the screens show for `O=C1/C(=C/c2cccc(Br)c2)SC(=S)N1/N=C/c1cc([N+](=O)[O-])ccc1O`?
FID counter: -6; PP5 inh: -1; NS3 helicase inh: 20; HIF activator: 0; PP1 counter: 0

How did O=C(Nc1cccc(S(=O)(=O)NC2=NCCCCC2)c1)c1cc(-c2ccco2)nc2ccccc12 do in these assays?
FID counter: -33; PP5 inh: -1; NS3 helicase inh: 10; HIF activator: 0; PP1 counter: 17*

How did CN(C(=O)CS(=O)(=O)c1cn(CC(=O)N2CCCCC2)c2ccccc12)c1ccccc1 do in these assays?
FID counter: -49; PP5 inh: 0; NS3 helicase inh: 0; HIF activator: 0; PP1 counter: -1

What do the screens show for `COc1ccc(N2C(=O)[C@@H]3C(c4cccnc4)=NO[C@@H]3C2=O)cc1`?
FID counter: -10; PP5 inh: 3; NS3 helicase inh: 22; HIF activator: 30*; PP1 counter: 4

How did CCc1cc(C(=O)N/N=C/c2ccc(O)cc2O)c2ccccc2n1 do in these assays?
FID counter: -18; PP5 inh: 1; NS3 helicase inh: 12; HIF activator: 29*; PP1 counter: -2

Results for Sc1nnc(-c2ccc(Cl)cc2)n1Cc1ccccc1 ?
PP5 inh: 2; PP1 counter: 15*

What do the screens show for `C#CCOCCOCCOCCNc1nc(N2CCN(C(=O)CCCCCCCCCCNC(=O)[C@H](CCCCN)n3cc(CCCC(=O)O)nn3)CC2)nc(N2CCN(C(=O)CCCCCCCCCCNC(=O)[C@@H]([C@H](C)O)n3cc(C)nn3)CC2)n1`?
PP5 inh: 0; PP1 counter: 3

What do the screens show for `O=C(Nc1ccccc1)Nc1cccc(NC(=O)Nc2ccccc2)c1F`?
FID counter: -2; PP5 inh: 2; NS3 helicase inh: -14; HIF activator: 1; PP1 counter: 16*
